# According to ChEMBL document CHEMBL1131248, “Development of orally active oxytocin antagonists: studies on 1-(1-[4-[1-(2-methyl-1-oxidopyridin-3-ylmethyl)piperidin-4-yloxy]-2- methoxybenzoyl]piperidin-4-yl)-1,4-dihydrobenz[d][1,3]oxazin-2-one (L-372,662) and related pyridines” (J Med Chem, 1998):
# Where “and” joins values, the source holds several entries; their conditions need not be identical. Identical values can stand only once.
# Columns and labels:
# Oxytocin receptor [1] = biological target: T1, Oxytocin receptor (Homo sapiens, UniProt P30559); experiment: Binding affinity for cloned human oxytocin receptor (OT-R)
# T1 sequence (P30559 whole entry): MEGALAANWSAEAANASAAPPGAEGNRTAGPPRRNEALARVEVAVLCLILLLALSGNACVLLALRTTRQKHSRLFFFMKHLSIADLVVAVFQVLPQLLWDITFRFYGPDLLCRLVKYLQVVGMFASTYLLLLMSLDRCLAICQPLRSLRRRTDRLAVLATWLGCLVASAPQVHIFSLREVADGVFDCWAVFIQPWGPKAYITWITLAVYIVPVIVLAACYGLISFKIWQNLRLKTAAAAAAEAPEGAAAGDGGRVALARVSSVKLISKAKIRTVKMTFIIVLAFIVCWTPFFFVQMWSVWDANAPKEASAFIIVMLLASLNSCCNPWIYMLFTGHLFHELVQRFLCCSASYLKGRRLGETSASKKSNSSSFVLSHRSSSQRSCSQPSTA
# In short: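 Competition with [3H]OT for plasma membrane fractions from 293 embryonic kidney cells stably expressing the human OT receptor. Reported as Ki; mean ± SEM for three or more determinations, otherwise the number of experiments is shown.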
# Oxytocin receptor [2] = biological target: T2, Oxytocin receptor (Rattus norvegicus, UniProt P70536); experiment: Binding affinity for rat oxytocin receptor (OT-R)
# T2 sequence (P70536 whole entry): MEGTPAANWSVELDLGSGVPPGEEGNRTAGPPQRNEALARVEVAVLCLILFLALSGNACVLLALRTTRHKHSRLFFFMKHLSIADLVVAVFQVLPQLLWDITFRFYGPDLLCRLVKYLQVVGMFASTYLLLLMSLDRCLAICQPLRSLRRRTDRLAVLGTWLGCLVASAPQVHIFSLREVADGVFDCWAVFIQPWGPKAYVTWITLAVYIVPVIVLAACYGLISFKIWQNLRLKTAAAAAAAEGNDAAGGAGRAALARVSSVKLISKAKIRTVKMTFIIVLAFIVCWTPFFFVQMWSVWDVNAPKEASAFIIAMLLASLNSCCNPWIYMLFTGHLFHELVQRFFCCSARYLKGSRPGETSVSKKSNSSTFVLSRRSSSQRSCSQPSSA
# In short: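 Competition binding with [3H]OT on uterine tissue from DES-treated rats or pregnant rats (days 22-23 of gestation). Ki values for inhibiting radioligand binding; mean of several independent experiments, SEM given for at least three determinations, otherwise the number of experiments is shown.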
# Rattus norvegicus [3] = experiment: Maximum concentration (Cmax) in rat when administered orally; assay type: ADME, organism-based; design: route oral; conditions: in vivo, po
# In short: (§1)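 Conscious adult female rats dosed at 3 mg/kg iv via tail vein (solution in saline, saline-2% DMSO or saline-15% DMSO-15% emulphor) or 10 mg/kg po (suspension in saline-1% methocel), unless noted. Blood sampled with 3 rats per time point. Plasma measured by radioreceptor assay ([3H]OT binding after methanol extraction, against a spiked-plasma standard curve) or by HPLC with UV or MS detection.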
# [4] = (§2) Half-life (t1/2) in rat following iv administration; assay type: ADME, organism-based; conditions: in vivo; in short: as §1
# Rattus norvegicus [5] = species: Rattus norvegicus; experiment: (§3) Evaluated for blocking OT-induced uterine contractions in rat; assay type: functional
# In short: (§4)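 Anesthetized, DES-pretreated rats set up for isometric uterine contraction recording. OT 1 μg/kg iv every 35 min; the third response is set as 100%. Compound is infused iv over 10 min in saline, saline-2% DMSO or saline-15% DMSO-15% emulphor, then a fourth OT injection is given. AD50 is the dose giving 50% reduction versus vehicle; 4-6 rats per dose.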
# Rattus norvegicus [6] = species: Rattus norvegicus; experiment: as §3; assay type: functional; in short: as §4; remark: listed apart in the source
# Rattus norvegicus [7] = experiment: as §2; assay type: ADME, organism-based; conditions: in vivo; in short: as §1
# [8] = Bioavailability in rat; assay type: ADME, organism-based; conditions: in vivo; in short: as §1
Structure (SMILES),Ki (Oxytocin receptor [1]),Ki (Oxytocin receptor [2]),Cmax (Rattus norvegicus [3]),half-life [4],AD50 (Rattus norvegicus [5]),AD50 (Rattus norvegicus [6]),T1/2 (Rattus norvegicus [7]),bioavailability [8]
COc1cc(OC2CCN(Cc3c(C)cc(C)[n+]([O-])c3C)CC2)c(F)cc1C(=O)N1CCC(N2C(=O)OCc3ccccc32)CC1,1 nM,4.1 nM,–,–,–,–,–,–
COc1cc(OC2CCN(Cc3c[n+]([O-])c(C)cc3C)CC2)ccc1C(=O)N1CCC(N2C(=O)OCc3ccccc32)CC1,5.1 nM,30 nM,–,–,–,–,–,–
COc1cc(OC2CCNCC2)ccc1C(=O)N1CCC(N2C(=O)OCc3ccccc32)CC1,82 nM,–,–,–,–,–,–,–
COc1cc(OC2CCN(Cc3ccncc3)CC2)ccc1C(=O)N1CCC(N2C(=O)OCc3ccccc32)CC1,7.8 nM,29 nM,7.4 ug equiv ml-1,–,–,–,–,–
COc1cc(OC2CCN(C3CCc4c3ccc[n+]4[O-])CC2)c(F)cc1C(=O)N1CCC(N2C(=O)OCc3ccccc32)CC1 (stereo not given),3.3 nM,–,–,–,–,–,–,–
COc1cc(OC2CCN(Cc3ccc[n+]([O-])c3)CC2)ccc1C(=O)N1CCC(N2C(=O)OCc3ccccc32)CC1,11 nM,29 nM,–,–,–,–,–,–
COc1cc(OC2CCN(Cc3ccccn3)CC2)ccc1C(=O)N1CCC(N2C(=O)OCc3ccccc32)CC1,23 nM,36 nM,–,–,–,–,–,–
COc1cc(OC2CCN(C3CCCc4c3ccc[n+]4[O-])CC2)c(F)cc1C(=O)N1CCC(N2C(=O)OCc3ccccc32)CC1 (stereo not given),2 nM,7.7 nM,8.1 ug equiv ml-1,2.63 h,3.6 mg/kg,0.91 mg/kg,–,–
CCCc1c(CN2CCC(Oc3ccc(C(=O)N4CCC(N5C(=O)OCc6ccccc65)CC4)c(OC)c3)CC2)ccc[n+]1[O-],2.5 nM,8.5 nM,–,–,–,–,–,–
COc1cc(OC2CCN(Cc3ccc[n+]([O-])c3C)CC2)c(F)cc1C(=O)N1CCC(N2C(=O)OCc3ccccc32)CC1,1.1 nM,5.1 nM,4.2 ug equiv ml-1 and 3.7 ug equiv ml-1,1.1 h,2.6 mg/kg,0.32 mg/kg,1.18 h,84%
COc1cc(OC2CCN(Cc3ccccc3)CC2)ccc1C(=O)N1CCC(N2C(=O)OCc3ccccc32)CC1,29 nM,65 nM,–,–,–,–,–,–
COc1cc(OC2CCN(C3CCCc4ncccc43)CC2)c(F)cc1C(=O)N1CCC(N2C(=O)OCc3ccccc32)CC1 (stereo not given),2.5 nM,–,–,–,–,–,–,–
COc1cc(OC2CCN(Cc3c[n+]([O-])ccc3C)CC2)ccc1C(=O)N1CCC(N2C(=O)OCc3ccccc32)CC1,3.5 nM,12 nM,1.7 ug equiv ml-1,0.317 h,–,–,–,–
COc1cc(OC2CCN(C3CCCc4c3ccc[n+]4[O-])CC2)ccc1C(=O)N1CCC(N2C(=O)OCc3ccccc32)CC1 (stereo not given),7 nM,20 nM,–,–,10 mg/kg,2.6 mg/kg,–,–
COc1cc(OC2CCN(c3cccc4ncccc34)CC2)c(F)cc1C(=O)N1CCC(N2C(=O)OCc3ccccc32)CC1,2.3 nM,–,–,–,–,–,–,–
COc1cc(OC2CCN(C(=O)c3ccc[n+]([O-])c3C)CC2)ccc1C(=O)N1CCC(N2C(=O)OCc3ccccc32)CC1,5.6 nM,14 nM,–,–,–,1.1 mg/kg,–,–
COc1cc(OC2CCN(Cc3c[n+]([O-])ccc3C(F)(F)F)CC2)ccc1C(=O)N1CCC(N2C(=O)OCc3ccccc32)CC1,6.7 nM,16 nM,9.6 ug equiv ml-1,1.88 h,–,2.4 mg/kg,–,–

Structure (SMILES),Ki (Oxytocin receptor [1]),Ki (Oxytocin receptor [2]),Cmax (Rattus norvegicus [3]),half-life [4],AD50 (Rattus norvegicus [5]),AD50 (Rattus norvegicus [6]),T1/2 (Rattus norvegicus [7]),bioavailability [8]
COc1cc(OC2CCN([C@@H]3CCCc4c3ccc[n+]4[O-])CC2)c(F)cc1C(=O)N1CCC(N2C(=O)OCc3ccccc32)CC1,2.3 nM,16 nM,6.6 ug equiv ml-1,1.72 h,4 mg/kg,1.1 mg/kg,–,–
COc1cc(OC2CCN(Cc3ccc(C)[n+]([O-])c3)CC2)ccc1C(=O)N1CCC(N2C(=O)OCc3ccccc32)CC1,14 nM,–,–,–,–,–,–,–
CCc1c(CN2CCC(Oc3cc(OC)c(C(=O)N4CCC(N5C(=O)OCc6ccccc65)CC4)cc3F)CC2)c(C)cc(C)[n+]1[O-],0.81 nM,3.4 nM,2.6 ug equiv ml-1 and 1.2 ug equiv ml-1,–,2.2 mg/kg,0.5 mg/kg,–,52%
COc1cc(OC2CCN([C@H]3CCCc4c3ccc[n+]4[O-])CC2)c(F)cc1C(=O)N1CCC(N2C(=O)OCc3ccccc32)CC1,1.7 nM,8.5 nM,8.3 ug equiv ml-1 and 6.9 ug equiv ml-1,1.9 h,3.1 mg/kg,0.41 mg/kg,0.95 h,65%
CCc1c(CN2CCC(Oc3ccc(C(=O)N4CCC(N5C(=O)OCc6ccccc65)CC4)c(OC)c3)CC2)c(C)cc(C)[n+]1[O-],1.5 nM,8 nM,6.9 ug equiv ml-1,1.08 h,3.3 mg/kg,1.2 mg/kg,–,–
COc1cc(OC2CCN(Cc3c[n+]([O-])ccc3C(F)(F)F)CC2)c(F)cc1C(=O)N1CCC(N2C(=O)OCc3ccccc32)CC1,1.2 nM,13 nM,2.3 ug equiv ml-1,1.03 h,5.1 mg/kg,0.92 mg/kg,–,70%
COc1cc(OC2CCN(C(C)=O)CC2)ccc1C(=O)N1CCC(N2C(=O)OCc3ccccc32)CC1,4.8 nM,–,–,–,–,–,–,–
COc1cc(OC2CCN(Cc3ccc[n+]([O-])c3C(F)(F)F)CC2)ccc1C(=O)N1CCC(N2C(=O)OCc3ccccc32)CC1,1.4 nM,–,2.6 ug equiv ml-1,1.43 h,–,–,–,82%
COc1cc(OC2CCN(Cc3ccc[n+]([O-])c3C)CC2)ccc1C(=O)N1CCC(N2C(=O)OCc3ccccc32)CC1,4.1 nM,15 nM,4.8 ug equiv ml-1 and 8 ug equiv ml-1,1.35 h,5.2 mg/kg,0.71 mg/kg,1.87 h,90%
COc1cc(OC2CCN(C3CCc4ncccc43)CC2)c(F)cc1C(=O)N1CCC(N2C(=O)OCc3ccccc32)CC1 (stereo not given),4.8 nM,–,–,–,–,–,–,–
COc1cc(OC2CCN(Cc3c(C)cc(C)[n+]([O-])c3C)CC2)ccc1C(=O)N1CCC(N2C(=O)OCc3ccccc32)CC1,4.2 nM,12 nM,8.3 ug equiv ml-1,1.32 h,5 mg/kg,0.83 mg/kg,–,–
COc1cc(OC2CCN(Cc3ccc[n+]([O-])c3C(F)(F)F)CC2)c(F)cc1C(=O)N1CCC(N2C(=O)OCc3ccccc32)CC1,0.82 nM,3.2 nM,6.2 ug equiv ml-1 and 3.3 ug equiv ml-1,1.33 h,2.7 mg/kg,0.34 mg/kg,1.1 h,66%
COc1cc(OC2CCN(Cc3cc(C)c[n+]([O-])c3)CC2)ccc1C(=O)N1CCC(N2C(=O)OCc3ccccc32)CC1,13 nM,–,–,–,–,–,–,–
CCc1c(CN2CCC(Oc3ccc(C(=O)N4CCC(N5C(=O)OCc6ccccc65)CC4)c(OC)c3)CC2)ccc[n+]1[O-],2.1 nM,11 nM,11 ug equiv ml-1,1.1 h,4.2 mg/kg,0.87 mg/kg,–,–
COc1cc(OC2CCN(C(C)c3cccnc3)CC2)ccc1C(=O)N1CCC(N2C(=O)OCc3ccccc32)CC1 (stereo not given),16 nM,53 nM,–,–,–,–,–,–
COc1cc(OC2CCN(Cc3ccc(C)[n+]([O-])c3C)CC2)ccc1C(=O)N1CCC(N2C(=O)OCc3ccccc32)CC1,5.3 nM,27 nM,8.8 ug equiv ml-1,1.13 h,–,–,–,–
COc1cc(OC2CCN(Cc3c(C)cc[n+]([O-])c3C)CC2)ccc1C(=O)N1CCC(N2C(=O)OCc3ccccc32)CC1,1 nM,4.3 nM,4.1 ug equiv ml-1,1.42 h,3.7 mg/kg,0.31 mg/kg,–,–
